Measurements from PubChem BioAssay AID623885 (Vanderbilt Specialized Chemistry Center, 2012).
Where “and” joins values, the source holds several entries; their conditions need not be identical. Identical values can stand only once. Calls of active or inactive are those of the source.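 Rule for the calls: active = mean half-maximal effective concentration under 30 µM; inactive = the rest.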

Molecular target: Metabotropic glutamate receptor 3 (Rattus norvegicus) (UniProt P31422)
Assay: rat mGlu3 negative modulators or antagonists, dose response, thallium flux, HEK/GIRK cells (AID 623885)
Conditions: HEK293 GIRK rat mGlu3, thallium flux fluorescence; for percent of glutamate max response: at 30 µM (top of the series)
Summary of the method: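 System: HEK cells stably co-expressing GIRK channels, M4 muscarinic receptor, rat mGlu3 / Medium: HEPES-buffered HBSS / Incubation: dye loading 1 h room temperature, compounds ~2.5 min / Measured by: thallium influx through GIRK, FluoZin-2 AM fluorescence / Probe or stimulus: thallium buffer ± agonist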

Chain of Metabotropic glutamate receptor 3 (Rattus norvegicus) (P31422 whole entry, looked up): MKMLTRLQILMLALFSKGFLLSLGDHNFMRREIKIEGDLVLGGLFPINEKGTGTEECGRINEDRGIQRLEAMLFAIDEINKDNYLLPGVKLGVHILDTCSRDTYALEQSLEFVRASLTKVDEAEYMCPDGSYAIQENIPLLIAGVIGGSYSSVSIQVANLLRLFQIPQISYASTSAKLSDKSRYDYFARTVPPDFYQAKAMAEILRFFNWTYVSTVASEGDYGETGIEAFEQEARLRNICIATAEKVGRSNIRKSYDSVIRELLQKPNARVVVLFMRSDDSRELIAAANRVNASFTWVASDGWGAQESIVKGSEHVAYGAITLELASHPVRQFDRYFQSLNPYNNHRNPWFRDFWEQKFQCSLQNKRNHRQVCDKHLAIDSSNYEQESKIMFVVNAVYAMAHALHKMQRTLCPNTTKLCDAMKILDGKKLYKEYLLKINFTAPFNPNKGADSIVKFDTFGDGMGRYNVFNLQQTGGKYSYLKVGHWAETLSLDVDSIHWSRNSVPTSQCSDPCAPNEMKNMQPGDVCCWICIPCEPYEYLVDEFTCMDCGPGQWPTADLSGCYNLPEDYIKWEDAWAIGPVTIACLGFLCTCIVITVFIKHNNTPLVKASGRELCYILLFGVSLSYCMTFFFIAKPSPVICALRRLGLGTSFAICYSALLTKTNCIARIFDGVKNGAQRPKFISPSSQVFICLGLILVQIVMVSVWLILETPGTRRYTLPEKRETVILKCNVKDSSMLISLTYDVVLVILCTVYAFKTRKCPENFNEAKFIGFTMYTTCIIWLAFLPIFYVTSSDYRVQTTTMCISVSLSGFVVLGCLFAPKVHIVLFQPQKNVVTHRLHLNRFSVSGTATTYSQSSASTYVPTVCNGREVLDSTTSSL

Row | Compound | percent of glutamate max response | IC50 [nM]
1 | COc1ccc(C#Cc2ccc(C(=O)N3CCN(C(C)C)CC3)cc2)cc1 | 1.26 | –
2 | COc1ccc(C#Cc2cccc(C(=O)N3CCC(O)CC3)c2)cc1 | 13.9 | –
3 | CN(C)c1ccc(C#Cc2ccc(C(=O)N3CCC(O)CC3)cc2)cc1 | inactive | –
4 | COc1ccccc1C#Cc1ccc(C(=O)N2CCC(O)CC2)cc1 | inactive | –
5 | O=C(c1ccc(C#CC2CC2)cc1)N1CCC(O)CC1 | inactive | –
6 | CCCC1(O)CCN(C(=O)c2ccc(C#Cc3ccc(OC)cc3)cc2)CC1 | inactive | –
7 | COc1ccc(C#Cc2ccc(C(=O)N[C@H](C)C3CC3)cc2)cc1 | 69 | –
8 | COc1ccc(C#Cc2ccc(C(=O)N3CCC[C@H](CO)C3)cc2)cc1 | – | 3460
9 | O=C(c1ccc(C#CC2CCCCC2)cc1)N1CCC(O)CC1 | 37 | –
10 | CC(C)(C)C#Cc1ccc(C(=O)N2CCC(O)CC2)cc1 | inactive | –
11 | COc1ccc(C#Cc2ccc(C(=O)N[C@H](C)C(C)C)cc2)cc1 | inactive | –
12 | O=C(c1ccc(C#CCCCCO)cc1)N1CCC(O)CC1 | inactive | –
13 | CCc1ccc(C#Cc2ccc(C(=O)N3CCC(O)CC3)cc2)cc1 | 62 | –
14 | O=C(c1ccc(C#CCN2N=NCc3ccccc32)cc1)N1CCC(O)CC1 | inactive | –
15 | COc1ccc(C#Cc2ccc(C(=O)NC3CCC3)cc2)cc1 | inactive | –
16 | COc1ccc(C#Cc2ccc(C(=O)N3CCC(CO)C3)cc2)cc1 (configuration not stated) | 14.7 | –
17 | CCOC(=O)C#Cc1ccc(C(=O)N2CCC(O)CC2)cc1 | inactive | –
18 | COc1ccc(C#Cc2ccc(C(=O)N3CCC(O)CC3)cc2)cc1 | 7.43 | –
19 | COc1ccc(C#Cc2ccc(C(=O)N3CCC(O)(c4ccc(Cl)c(C(F)(F)F)c4)CC3)cc2)cc1 | 117 | –
20 | COc1ccc(C#Cc2ccc(C(=O)N3CCOCC3)cc2)cc1 | 65.1 | –
21 | O=C(c1ccc(C#CCCCCCl)cc1)N1CCC(O)CC1 | 47.8 | –
22 | COc1ccc(C#Cc2ccc(C(=O)N3CCC(C)(O)CC3)cc2)cc1 | 5.42 | –
23 | O=C(c1ccc(C#CCc2ccccc2)cc1)N1CCC(O)CC1 | 42.2 | –
24 | COc1ccc(C#Cc2ccc(C(=O)NCCC(C)(C)C)cc2)cc1 | inactive | –

Row | Compound | percent of glutamate max response | IC50 [nM]
25 | COc1cccc(C#Cc2ccc(C(=O)N3CCC(O)CC3)cc2)c1 | inactive | –
26 | O=C(c1ccc(C#Cc2c(C(F)(F)F)cccc2C(F)(F)F)cc1)N1CCC(O)CC1 | 54.9 | –
27 | O=C(c1ccc(C#Cc2ccc(C(F)(F)F)cc2)cc1)N1CCC(O)CC1 | 54.2 | –
28 | CCOC1CCN(C(=O)c2ccc(C#Cc3ccc(OC)cc3)cc2)CC1 | inactive | –
29 | COc1ccc(C#Cc2ccc(C(=O)NCCO)cc2)cc1 | inactive | –
30 | COc1ccc(C#Cc2ccc(C(=O)N3CCN(c4ccccc4OC)CC3)cc2)cc1 | inactive | –
31 | O=C(CN1CCc2cc(C#Cc3ccccc3)ccc2C1=O)NCCN1CCCCC1 | 3.68 | –
32 | COc1ccc(C#Cc2ccc(C(=O)N(CCO)c3ccccc3)cc2)cc1 | inactive | –
33 | O=C(c1ccc(C#CCN2C(=O)c3ccccc3C2=O)cc1)N1CCC(O)CC1 | inactive | –
34 | COCC(C)NC(=O)c1ccc(C#Cc2ccc(OC)cc2)cc1 (configuration not stated) | inactive | –
35 | COc1ccc(C#Cc2ccc(C(=O)N3CCC[C@@H](CO)C3)cc2)cc1 | -0.47 | 1480
36 | O=C(c1ccc(C#CC2=CCCCC2)cc1)N1CCC(O)CC1 | 46.1 | –
37 | COc1ccc(C#Cc2ccc(C(=O)NCCC(C)(C)O)cc2)cc1 | 114 | –
38 | O=C(c1ccc(C#Cc2ccccn2)cc1)N1CCC(O)CC1 | inactive | –
39 | O=C(CN1CCc2cc(C#Cc3ccccc3)ccc2C1=O)N1CCC2CCCCC2C1 (configuration not stated) | 26.5 and 64.7 | –
40 | COc1ccc(C#Cc2ccc(C(=O)N3CCC4CCCCC4C3)cc2)cc1 (configuration not stated) | inactive | –
41 | COc1ccc(C#Cc2ccc(C(=O)N3CCCC3)cc2)cc1 | 35.3 | –
42 | O=C(c1ccc(C#CC2(O)CCCCC2)cc1)N1CCC(O)CC1 | inactive | –
43 | O=C(c1ccc(C#CCOc2ccccc2)cc1)N1CCC(O)CC1 | 37.7 | –
44 | O=C(c1ccc(C#CCc2ccsc2)cc1)N1CCC(O)CC1 | 16.1 | –
45 | CCN(CC)CC#Cc1ccc(C(=O)N2CCC(O)CC2)cc1 | inactive | –
46 | CCC1(O)CCN(C(=O)c2ccc(C#Cc3ccc(OC)cc3)cc2)CC1 | 46.4 | –
47 | COc1ccc(C#Cc2ccc(C(=O)N3CCCC(CO)C3)cc2)cc1 (configuration not stated) | – | 2460
48 | COc1ccc(C#Cc2ccc(C(=O)N[C@H]3CCCCNC3=O)cc2)cc1 | inactive | –

Row | Compound | percent of glutamate max response | IC50 [nM]
49 | O=Cc1ccc(C#Cc2ccc(C(=O)N3CCC(O)CC3)cc2)cc1 | 21.8 | –
50 | COc1ccc(C#Cc2ccc(C(=O)N3CCC(OC)CC3)cc2)cc1 | inactive | –
51 | O=C(c1ccc(C#Cc2ccc(-c3ccccc3)cc2)cc1)N1CCC(O)CC1 | inactive | –
52 | CCCC(O)C#Cc1ccc(C(=O)N2CCC(O)CC2)cc1 (configuration not stated) | inactive | –
53 | O=C(c1ccc(C#CCC2CCCCC2)cc1)N1CCC(O)CC1 | 4.33 | –
54 | COc1ccc(C#Cc2ccc(C(=O)N3CCC(C#N)(c4ccccc4)CC3)cc2)cc1 | inactive | –
55 | O=C(c1ccc(C#Cc2ccc(Cl)cc2)cc1)N1CCC(O)CC1 | 51.6 | –
56 | O=C(c1ccc(C#Cc2ccncc2)cc1)N1CCC(O)CC1 | inactive | –
57 | COc1ccc(C#Cc2ccc(C(=O)NCCCCO)cc2)cc1 | inactive | –
58 | COc1ccc(C#Cc2ccc(C(=O)Nc3ccc(F)cn3)cc2)cc1 | 63.9 | –
59 | CC(C)CCC#Cc1ccc(C(=O)N2CCC(O)CC2)cc1 | 24.7 | –
60 | CC(O)(C#Cc1ccc(C(=O)N2CCC(O)CC2)cc1)c1cccc(F)c1 (configuration not stated) | inactive | –
61 | COc1ccc(C#Cc2ccc(C(=O)NCc3ccc(C(C)(C)C)cc3)cc2)cc1 | inactive | –
62 | COc1ccc(C#Cc2ccc(C(=O)N[C@H](C)C3CCCCC3)cc2)cc1 | inactive | –
63 | COc1ccc(C#Cc2ccc(C(=O)N3CCC3)cc2)cc1 | 31.5 | –
64 | COc1ccc(C#Cc2ccc(C(=O)N3CCC(C(C)=O)(c4ccccc4)CC3)cc2)cc1 | inactive | –
65 | COc1ccc(C#Cc2ccc(C(=O)NCC(C)O)cc2)cc1 (configuration not stated) | inactive | –
66 | O=C(c1ccc(C#CCCCN2C(=O)c3ccccc3C2=O)cc1)N1CCC(O)CC1 | inactive | –
67 | O=C(c1ccc(C#CCOCC2CO2)cc1)N1CCC(O)CC1 (configuration not stated) | inactive | –
68 | CC(C)(C)NC(=O)CN1CCc2cc(C#Cc3ccccc3)ccc2C1=O | 51.4 | –
69 | CCCCN(CCO)C(=O)c1ccc(C#Cc2ccc(OC)cc2)cc1 | 8.56 | –
70 | COc1ccc(C#Cc2ccc(C(=O)N3CCC[C@@H](C(=O)O)C3)cc2)cc1 | 19.5 | –
71 | COc1ccc(C#Cc2ccc(C(=O)N3CCCC(O)C3)cc2)cc1 (configuration not stated) | -1.25 | –
72 | COc1ccc(C#Cc2ccc(C(=O)N3CCCCC3CO)cc2)cc1 (configuration not stated) | 55.9 | –

Row | Compound | percent of glutamate max response | IC50 [nM]
73 | COc1ccc(C#Cc2ccc(C(=O)N3CCC[C@H](C(=O)O)C3)cc2)cc1 | 0.55 | –
74 | O=C(c1ccc(C#Cc2cccc3ccccc23)cc1)N1CCC(O)CC1 | 32.7 | –
75 | CC(C)(C)c1ccc(C#Cc2ccc(C(=O)N3CCC(O)CC3)cc2)cc1 | inactive | –
76 | O=C(c1ccc(I)cc1)N1CCC(O)CC1 | inactive | –
77 | COc1ccc(C#Cc2ccc(C(=O)NC(C)(C)C)cc2)cc1 | inactive | –
78 | COc1ccc(C#Cc2ccc(C(=O)NC3CCC(C)CC3)cc2)cc1 (configuration not stated) | inactive | –
79 | CCC(C)(O)C#Cc1ccc(C(=O)N2CCC(O)CC2)cc1 (configuration not stated) | inactive | –
80 | COc1ccc(C#Cc2ccc(C(=O)NC(C)(C)CO)cc2)cc1 | 162 | –
81 | CCC(N)(C#Cc1ccc(C(=O)N2CCC(O)CC2)cc1)CC | inactive | –
82 | CN(C)CC#Cc1ccc(C(=O)N2CCC(O)CC2)cc1 | inactive | –
83 | COc1ccc(C#Cc2ccc(C(=O)NC(C)C)cc2)cc1 | inactive | –
84 | N#CCCCC#Cc1ccc(C(=O)N2CCC(O)CC2)cc1 | inactive | –
85 | Cc1ccc(C#Cc2ccc(C(=O)N3CCC(O)CC3)cc2)cc1 | 33.9 | –
86 | O=C(c1ccc(C#CC2(O)CCCC2)cc1)N1CCC(O)CC1 | inactive | –
87 | COc1ccc(C#Cc2ccc(C(=O)NCCC3=CCCCC3)cc2)cc1 | inactive | –
88 | CC(C)CC#Cc1ccc(C(=O)N2CCC(O)CC2)cc1 | inactive | –
89 | O=C(c1ccc(C#CC2CCCC2)cc1)N1CCC(O)CC1 | inactive | –
90 | CCN1CCC[C@H]1CNC(=O)c1ccc(C#Cc2ccc(OC)cc2)cc1 | 5.77 | –
91 | CC(C)(C)OC(=O)N1CCC(NC(=O)CN2CCc3cc(C#Cc4ccccc4)ccc3C2=O)CC1 | 33.8 | –
92 | COc1ccc(C#Cc2ccccc2C(=O)N2CCC(O)CC2)cc1 | inactive | –
93 | COc1ccc(C#Cc2ccc(C(=O)N3C[C@H]4C[C@@H]3CN4C(=O)OC(C)(C)C)cc2)cc1 | inactive | –
94 | COc1ccc(C#Cc2ccc(C(=O)N3CCN(c4ccccc4)CC3)cc2)cc1 | inactive | –
95 | O=C(c1ccc(C#Cc2ccccc2F)cc1)N1CCC(O)CC1 | 22.4 | –
96 | N#Cc1ccc(C#Cc2ccc(C(=O)N3CCC(O)CC3)cc2)cc1 | 17.5 | –
